In brackets after ≈: the same amount, converted by molar mass. Activity calls are given as the source filed them. The rule behind the calls is not given here.
Legend:
Aedes aegypti = assay: Larvicidal activity against Aedes aegypti larvae assessed as minimum concentration required to kill all larvae after 24 hrs by dilution test; assay type: functional
Procedure, shortened: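 Roughly 10 A. aegypti larvae per tube in tap water. Compound added from geometric dilutions of a 1 mg/100 µL DMSO stock, with the volume made up to 10 mL, for final 50 to 1 ppm. Tubes kept in darkness at 26-28 °C for 24 h, then lethality scored under lab light. Value is the minimal concentration (ppm) killing all larvae.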

Cladosporium cucumerinum [1] = assay: Antifungal activity against Cladosporium cucumerinum at 100 ug after 2 to 3 days by bioautographic TLC assay; assay type: functional, organism-based
Procedure, shortened: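 Compounds in dichloromethane (1 mg/mL stock) were geometrically diluted across 1 to 0.015 mg/mL, and 10 µL of each dilution was applied to silica gel TLC plates. Plates were covered with C. cucumerinum in nutritive medium and incubated 2-3 days in moist boxes. The read-out was the minimal amount (µg) giving a clear inhibition zone on a dark gray background, up to 100 µg. Nystatin in MeOH served as the reference.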

Cladosporium cucumerinum [2] = assay: Antifungal activity against Cladosporium cucumerinum after 24 hrs by agar-dilution assay; assay type: functional
Procedure, shortened: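 Test solutions made by geometric dilution in DMSO from a 3 mg/mL DMSO stock, added to Sabouraud agar in wells at a final 60 to 3 µg/mL. C. cucumerinum suspended in distilled water and spread over the agar. Plates sealed hermetically, 30 °C for 24 h. Value is the MIC (µg/mL). Compound-free growth controls; duplicates; nystatin reference at 10 to 0.1 µg/mL.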

Cladosporium cucumerinum [3] = assay: Antifungal activity against Cladosporium cucumerinum assessed as minimum concentration required to inhibit fungal growth after 2 to 3 days by bioautographic TLC assay; assay type: functional
Procedure, shortened: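 Stocks at 1 mg/mL in dichloromethane (nystatin in MeOH), geometrically diluted over 1 to 0.015 mg/mL. 10 µL of each dilution applied to silica gel TLC plates. Plates then covered with C. cucumerinum in nutritive medium and held 2-3 days in a moist atmosphere. Clear zones read against a dark grey background. Value is the minimal amount (µg) inhibiting growth; nystatin reference.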

Compound	Activity (Aedes aegypti)	Activity (Cladosporium cucumerinum [1])	MIC (Cladosporium cucumerinum [2])	Activity (Cladosporium cucumerinum [3])
COc1cc(/C=C/c2ccccc2)cc(OC)c1 [3,5-O-DIMETHYLPINOSYLVIN]	3 ppm	inactive		
CC(C)=CCc1c(O)cc(/C=C/c2ccccc2)cc1O [CHIRICANINE A]	6 ppm		30 mg/L (≈ 107 µM)	5 µg
CC1(C)Oc2cc(/C=C/c3ccccc3)cc(O)c2C[C@@H]1O [CHIRICANINE B]	>50 ppm	inactive		
COc1c(CC=C(C)C)c(O)cc(/C=C/c2ccccc2)c1CC=C(C)C [CHIRICANINE C]	>50 ppm	inactive		
CC(C)=CCc1c(O)cc2c(c1/C=C/c1ccccc1)CC(O)C(C)(C)O2 (stereo unspecified) [CHIRICANINE D]	>50 ppm	inactive		
CC(C)=CCc1c(O)cc(O)c(CC=C(C)C)c1/C=C/c1ccccc1 [LONGISTYLINE D]	6 ppm	inactive		
C=C(C)[C@H]1Cc2c(ccc3c2O[C@@H]2COc4cc(OC)c(OC)cc4[C@@H]2C3=O)O1 [ROTENONE]	3 ppm			
NYSTATIN			1 mg/L	0.2 µg
